Our source for the activity change, negative = loss of viability and AC50 values is PubChem BioAssay AID493093 (Broad Institute, 2011).

Each structure is given as a SMILES string. The source made the active and inactive calls.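 How the source made its calls: active means compounds lowering viability with an AC50 at or under ten times their top valid dose; inconclusive means flat curve with 30 to 70% viability loss, or poor fit; inactive means flat near zero, weak potency, or rising signal.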

Assay [1] is described as follows: viability loss in BJeHLT fibroblasts, dose response, counter-screen for Ras selective lethality project, cell-based, dry powder, set 2 (AID 493093). Particulars: BJeHLT fibroblasts viability, Alamar Blue fluorescence, 48 h. The procedure, abridged:
(§1)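 Test system: BJeHLT fibroblasts, BJ cells transformed with hTERT, SV40 LT and ST; input: 1000 cells per well; incubation: 48 h exposure, 37 °C, 5% CO2, ~16 h Alamar Blue; signal: Alamar Blue fluorescence, 544/590 nm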
In general terms: Counterscreens check selectivity or assay interference.

The test system of assay [2] is BJeHLT fibroblasts viability, Alamar Blue fluorescence, 48 h. The assay is described as above. The method in brief:
as §1

For `Cc1onc(C(=O)N2CCN(C(c3ccncc3)c3ccncc3)CC2)c1[N+](=O)[O-]`, the activity change, negative = loss of viability in assay [1] (at 48 µM (top of the series)) was -2.93% (inactive).
Still for that read-out and setting: the same measure for `CC(C)c1onc(C(=O)N2CCN(C(c3ccccc3)c3ccccc3)CC2)c1[N+](=O)[O-]`: 10% (inactive).
The term AC50 denotes the concentration at which the activity in the assay is half-maximal. As to `Cc1onc(C(=O)N2CCN(C(c3ccc(Cl)cc3)c3ccc(Cl)cc3)CC2)c1[N+](=O)[O-]`, the AC50 in assay [2] is 0.272 µM.
Still for that read-out and setting: the figure for `Cc1onc(C(=O)N2CCN(C(c3ccccc3)c3ccc(Cl)cc3)CC2)c1[N+](=O)[O-]` (stereo not given) is 0.51 µM; for `Cc1onc(C(=O)N2CCCN(C(c3ccccc3)c3ccccc3)CC2)c1[N+](=O)[O-]` it is 2.79 µM; for `O=C(c1ccc([N+](=O)[O-])o1)N1CCCN(C(c2ccccc2)c2ccccc2)CC1` it is 46.2 µM.
The same measure, in the same setting: the same measure for `O=C(c1ccc([N+](=O)[O-])o1)N1CCN(C(c2ccc(F)cc2)c2ccc(F)cc2)CC1`: 12.1 µM.
For the compound `O=[N+]([O-])c1ccc(CN2CCN(C(c3ccccc3)c3ccccc3)CC2)o1`, the activity change, negative = loss of viability in assay [1] (at 48 µM (top of the series)) is -7.38% (inactive).
Still for that read-out and setting: the figure for `Cc1onc(C(=O)N2CCN(C(c3ccccc3)c3ccccc3)CC2)c1NS(C)(=O)=O` is 7.7% (inactive).
In the case of `Cc1onc(C(=O)NCc2ccc(F)cc2)c1[N+](=O)[O-]`, in assay [1] (at 68 µM (top of the series)), the activity change, negative = loss of viability was 10.9% (inactive).
In the case of `Cc1onc(C(=O)N2CCN(C(c3ccccc3)c3ccccc3)CC2)c1N`, in assay [1] (at 48 µM (top of the series)), the activity change, negative = loss of viability was -0.577% (inactive).
Consider `Cc1onc(C(=O)N2CCN(C(c3ccccn3)c3ccccn3)CC2)c1[N+](=O)[O-]`, for which, in assay [2], the AC50 is > 47.6 µM (inactive).
Take `CC(=O)Nc1c(C(=O)N2CCN(C(c3ccccc3)c3ccccc3)CC2)noc1C`: the activity change, negative = loss of viability in assay [1] (at 48 µM (top of the series)) was 8.25% (inactive).
Regarding `Cc1cc(C(=O)N2CCN(Cc3ccccc3)CC2)no1`, in assay [1] (at 68 µM (top of the series)), the activity change, negative = loss of viability is 1.07% (inactive).
Turning to `COc1ccc(C(c2ccc(OC)cc2)N2CCN(C(=O)c3ccc([N+](=O)[O-])o3)CC2)cc1`, the AC50 in assay [2] is 6.85 µM.
For `Cc1onc(C(=O)N2CCOCC2)c1[N+](=O)[O-]`, the activity change, negative = loss of viability in assay [1] (at 68 µM (top of the series)) was 1.06% (inactive).
Take `COc1ccc(C(c2ccc(OC)cc2)N2CCN(C(=O)c3noc(C)c3[N+](=O)[O-])CC2)cc1`: the AC50 in assay [2] is 5.32 µM.
In the case of `Cc1onc(C(=O)N2CCN(Cc3ccccc3)CC2)c1[N+](=O)[O-]`, the activity change, negative = loss of viability in assay [1] (at 68 µM (top of the series)) was 4.74% (inactive).
Turning to `Cc1onc(C(=O)N2CCN(C(c3ccccc3)c3ccccc3)CC2)c1C`, the activity change, negative = loss of viability in assay [1] (at 48 µM (top of the series)) was 18.4% (inactive).
The same measure, in the same setting: the figure for `Cc1onc(C(=O)N2CCN(C(c3ccccc3)c3ccccc3)CC2)c1Br` is 15.1% (inactive); for `Cc1ccc(C(=O)N2CCN(C(c3ccccc3)c3ccccc3)CC2)c([N+](=O)[O-])c1` it is 13% (inactive); for `Cc1onc(C(=O)NCCNC(c2ccccc2)c2ccccc2)c1[N+](=O)[O-]` it is -11.4% (inactive).
With `COc1ccccc1N1CCN(C(=O)c2noc(C)c2[N+](=O)[O-])CC1`, the activity change, negative = loss of viability in assay [1] (at 68 µM (top of the series)) was 7.12% (inactive).
As to `O=C(c1ccc([N+](=O)[O-])o1)N1CCN(C(c2ccccc2)c2ccccc2)CC1`, the AC50 in assay [2] was 18.9 µM.
On to `Cc1onc(C(=O)N2CCN(C(c3ccccc3)c3ccccc3)CC2)c1[N+](=O)[O-]`, for which, in assay [2], the AC50 was 4.97 µM.
With `O=C(c1noc2ccccc12)N1CCN(C(c2ccccc2)c2ccccc2)CC1`, in assay [1] (at 48 µM (top of the series)), the activity change, negative = loss of viability was 15.4% (inactive).
Still for that read-out and setting: the figure for `Cc1oc(C)c(C(=O)N2CCN(C(c3ccccc3)c3ccccc3)CC2)c1C` is 19.3% (inactive).
As for `Cc1onc(C(=O)N2CCN(C(c3ccc(F)cc3)c3ccc(F)cc3)CC2)c1[N+](=O)[O-]`, the AC50 in assay [2] is 0.757 µM.
As to `CCOC(=O)N1CCN(C(=O)c2noc(C)c2[N+](=O)[O-])CC1`, the activity change, negative = loss of viability in assay [1] (at 68 µM (top of the series)) is 6.37% (inactive).
Turning to `O=C(NCCNC(c1ccccc1)c1ccccc1)c1ccc([N+](=O)[O-])o1`, the AC50 in assay [2] was 3.35 µM.
